The subject of data set [1] is Trypanosoma cruzi. Kind of data set: Antitrypanosomal activity against Trypanosoma cruzi strain Y bloodstream trypomastigotes infected in Swiss Webster mouse assessed as reduction in parasitemia at 0.25 to 2.5 mg/kg, po bid for 5 days treatment started at 6 days post-infection by light microscopic analysis. Type of data set: functional. The conditions noted are these: dose 0.25-2.5 mg/kg, time 5 day. The procedure, abridged: (§1)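 Male Swiss Webster mice, 18–20 g, six per group; only mice with detectable parasitemia treated. Oral gavage for 5 consecutive days (6–10 dpi); test compound given b.i.d. in 10% Tween 80, benznidazole once daily, formulations freshly prepared. Parasitemia counted by light microscopy in 5 μL blood; mortality checked daily to 34 dpi.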

Data set [2] concerns the target T1, CYP450 (Homo sapiens, UniProt P04798+P05177+P05181+P08684+P10632+P10635+P11509+P11712+P13584+P20813+P20815+P20853+P24462+P24903+P33260+P33261+P51589+P78329+P98187+Q02928+Q08477+Q16678+Q16696+Q5TCH4+Q6VVX0+Q7Z449+Q8TAV3+Q96SQ9+Q9HB55). Put plainly: Metabolic stability of the compound in human liver microsomes S9 fraction assessed as CYP450-mediated metabolism by measuring parent compound remaining at 5 uM measured after 60 mins in presence of NADPH by UPLC-MS analysis. To be noted: read-out: Stabilty. Type of data set: ADME, subcellular. The essentials: (§2)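 Compound at 5 μM with 0.5 mg/mL male mouse or pooled human liver microsomes in potassium phosphate buffer; reaction started with 1 mM NADPH. Samples taken at 0, 15, 30 and 60 min and quenched in cold acetonitrile with internal standard. Parent remaining quantified by UPLC-MS/MS in MRM mode and given as % of the 0 min value.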

The subject of data set [3] is Trypanosoma cruzi. Kind of data set: Antitrypanosomal activity against Trypanosoma cruzi strain Y bloodstream trypomastigotes infected in Swiss Webster mouse assessed as reduction in parasitemia at 25 mg/kg, po bid for 5 days treatment started at 6 days post-infection and measured at 8 days post-infection by light microscopic analysis. The data set is classed as functional. To be noted: 48 h, time 2 day. The essentials:
as §1

Data set [4] deals with Trypanosoma cruzi. Put plainly: Antitrypanosomal activity against Trypanosoma cruzi strain Y bloodstream trypomastigotes infected in Swiss Webster mouse assessed as reduction in parasitemia at 2.5 mg/kg, po bid for 5 days treatment started at 6 days post-infection in presence of 10 mg/kg, po Benznidazole by light microscopic analysis. The data set is classed as functional. The conditions noted are these: 120 h, time 5 day. The procedure, abridged:
as §1

Data set [5] can be described thus: Cytotoxicity against human MRC-5 SV2 cells assessed as reduction in cell growth measured after 3 days by resazurin dye based fluorometric analysis. To be noted: time 3 day.
The subject of data set [6] is CYP450. Kind of data set: Metabolic stability of the compound in mouse liver microsomes S9 fraction assessed as CYP450-mediated metabolism by measuring parent compound remaining at 5 uM measured after 30 mins in presence of NADPH by UPLC-MS analysis. Type of data set: ADME, subcellular. To be noted: read-out: Stabilty. The procedure, abridged:
as §2

The nature of data set [7]: Toxicity in Swiss webster mouse infected with Trypanosoma cruzi Y trypomastigotes assessed as animal survival at 0.25 mg/kg, po bid for 5 days treatment started at 6 days post-infection and measured at 34 days post-infection. Type of data set: organism-based. To be noted: in vivo, 696 h, time 29 day. The procedure, abridged:
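Male Swiss Webster mice (18−20 g, 4−5 weeks) were infected i.p. with 10⁴ Y-strain bloodstream trypomastigotes from a donor mouse. Only mice with detectable parasitemia were treated, in groups of six. Oral gavage was given on days 6–10 post-infection, b.i.d. or q.d. as listed, in 10% Tween 80 vehicle, freshly prepared. Infected vehicle controls were included. Mortality was checked daily to 34 dpi as cumulative percentage.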

Data set [8] has as its target T1, CYP450. Kind of data set: Metabolic stability of the compound in human liver microsomes S9 fraction assessed as CYP450-mediated metabolism by measuring parent compound remaining at 5 uM measured after 30 mins in presence of NADPH by UPLC-MS analysis. Type of data set: ADME, subcellular. To be noted: read-out: Stabilty. The essentials: as §2
Data set [9] has as its target T2, UGT (Homo sapiens, UniProt O60656+O75310+O75795+P06133+P0DTE4+P0DTE5+P16662+P19224+P22309+P22310+P35503+P35504+P36537+P54855+Q6UWM9+Q9BY64+Q9HAW7+Q9HAW8+Q9HAW9). Kind of data set: Metabolic stability of the compound in human liver microsomes S9 fraction assessed as UGT-mediated metabolism by measuring parent compound remaining at 5 uM measured after 15 mins in presence of UDPGA by UPLC-MS analysis. To be noted: read-out: Stabilty. Type of data set: ADME, subcellular. The essentials:
(§3)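 Compound at 5 μM with 0.5 mg/mL male mouse or pooled human liver microsomes; reaction started with 2 mM UDPGA. Sampled at 0, 15, 30 and 60 min and quenched in cold acetonitrile with internal standard. Parent remaining measured by UPLC-MS/MS (MRM) as % of the 0 min value.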
In general terms: Liver microsomes are a subcellular fraction often used to study metabolism.

For data set [10], the system named is CYP450. Kind of data set: Metabolic stability of the compound in mouse liver microsomes S9 fraction assessed as CYP450-mediated metabolism by measuring parent compound remaining at 5 uM measured after 15 mins in presence of NADPH by UPLC-MS analysis. The data set is classed as ADME, subcellular. To be noted: read-out: Stabilty. The procedure, abridged:
as §2

Data set [11] concerns the target T2, UGT. Kind of data set: Metabolic stability of the compound in human liver microsomes S9 fraction assessed as UGT-mediated metabolism by measuring parent compound remaining at 5 uM measured after 60 mins in presence of UDPGA by UPLC-MS analysis. The data set is classed as ADME, subcellular. To be noted: read-out: Stabilty. The procedure, abridged: as §3
The nature of data set [12]: Cytotoxicity against Swiss Webster mouse 3D cardiomyocytes assessed as reduction in cell viability measured after 48 hrs by PrestoBlue assay. Type of data set: tissue-based, Cardiac Muscle Cell. The procedure, abridged: (§4)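 Mouse embryo heart cells as monolayer (2D) or 3D aggregates (25 × 10³ cells/well on 1% agarose). Uninfected cultures exposed 48 h to rising concentrations. Morphology checked by light microscopy; viability read by PrestoBlue; CC₅₀ determined.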

Data set [13] is described as follows: Cytotoxicity against Swiss mouse peritoneal macrophages assessed as cell detachment, lysis and granulation measured after 5 days by microscopic analysis. The data set is classed as cell-based, Peritoneal macrophage. To be noted: time 5 day. The essentials:
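Scored within the Leishmania macrophage assay over 5 days: detachment, lysis and granulation judged semi-quantitatively by microscopy across at least 500 cells. CC50 derived from % reduction in normal cells versus untreated wells.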

The test system of data set [14] is Leishmania infantum. Kind of data set: Antileishmanial activity against amastigote form of Leishmania infantum MHOM/MA(BE)/67 infected in Swiss mouse peritoneal macrophages assessed as reduction in parasite growth treated at 2 hrs post-infection and measured after 5 days by Giemsa staining based microscopic analysis. The data set is classed as functional, organism-based. To be noted: MHOM/MA(BE)/67, Peritoneal macrophage. The procedure, abridged:
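Swiss mouse peritoneal macrophages, harvested after 2-day potato-starch stimulation, infected 48 h after plating; compounds added 2 h post-infection.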

Data set [15] is described as follows: Selectivity index, ratio of LC50 for cytotoxicity against Swiss Webster mouse 2D cardiomyocytes to IC50 for antitrypanosomal activity against intracellular amastigote form of Trypanosoma cruzi Y infected in Swiss Webster mouse cardiomyocytes. The data set is classed as toxicity, cell-based. To be noted: read-out: Ratio LC50/IC50. The procedure, abridged: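 Ratio of cardiac-cell CC₅₀ to Y-strain amastigote IC₅₀. Cardiac cultures were infected after 24 h plating for 24 h with bloodstream trypomastigotes (10:1 parasite/host). After washing, cells were treated 48 h at 37 °C with a serial dilution. Cells were then Giemsa-stained, with infection and parasites per cell scored in 200 cells. Two independent experiments were run in duplicate.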

The subject of data set [16] is Trypanosoma cruzi. Put plainly: Antitrypanosomal activity against Trypanosoma cruzi Y bloodstream trypomastigotes assessed as inhibition of parasite growth incubated for 24 hrs by light microscopy. Type of data set: functional, organism-based.
Data set [17] can be described thus: Cytotoxicity against Swiss Webster mouse 2D cardiomyocytes assessed as reduction in cell viability measured after 48 hrs by PrestoBlue assay. Set-up: species or system Cardiac Muscle Cell. The conditions noted are these: read-out: LC50. The essentials: as §4
For data set [18], the system named is Trypanosoma cruzi. Put plainly: Antitrypanosomal activity against nifurtimox-sensitive Trypanosoma cruzi Tulahuen CL2 infected in Swiss mouse peritoneal macrophages assessed as inhibition of parasite growth measured after 7 days by spectrophotometric analysis. To be noted: Tulahuen CL2, Peritoneal macrophage, 168 h. The data set is classed as functional, organism-based.

A word on the inhibition in vivo: it is the percentage by which the read-out fell short of the control. The IC50 is the concentration at which inhibition is half-maximal. Take `Nc1ncnc2c1c(-c1ccc(Cl)cc1)nn2[C@@H]1O[C@H](CO)[C@@H](O)[C@H]1O`: the “inhibition (INH)” value in data set [1] is on record as 43%. Moreover, the figures for the remaining at 1 h, 5 µM in data set [2] and in data set [11] were 101% and 104%, respectively. For the same compound, the inhibition in vivo at 25 mg/kg in data set [3] amounted to 99%. Moreover, the inhibition in vivo at 2.5 mg/kg in data set [4] is 71%. For the same compound, in data set [5], the CC50 at 72 h was above 64 µM. The remaining at 0.5 h, 5 µM in data set [6] was 103%; in data set [8], 101%. For the same compound, the Activity result in data set [7] was “Toxic”. Also, the results for the remaining at 0.25 h, 5 µM in data set [9] and in data set [10] were 100% and 103%, respectively. Moreover, the CC50 at 48 h came out at 200 µM in data set [12] and 500 µM in data set [17]. Besides, the CC50 at 120 h in data set [13] was above 64 µM. Moreover, the IC50 in [14] is above 64 µM; in data set [16], above 81 µM; in data set [18], above 64 µM. Further, the selectivity ratio in data set [15] was above 1900.

For the origin of these results see ChEMBL document CHEMBL4811241, “Revisiting Pyrazolo[3,4-d]pyrimidine Nucleosides as Anti-Trypanosoma cruzi and Antileishmanial Agents” (J Med Chem, 2021).
